Test system: HEK-293T
Assay: Multiplex assay against HEK293T;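 on Population Tubulin-Different-Phenotype (%): share of the cells with healthy nuclei that show this phenotype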
Type: toxicity, cell-based
Settings: human
How it was run: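 Tubulin, mitochondrial-mass and membrane-permeability phenotypes are per cents of healthy-nucleus cells. Cells were gated by CellPathfinder machine learning into Hoechst high-intensity objects or normal cells, normal cells into healthy, pyknosed or fragmented nuclei, and pyknosed cells into mitotic or apoptotic. Before that, live cells stained at seeding with Hoechst33342, BioTracker Green Microtubule Cytoskeleton Dye, MitoTracker Red and Annexin V Alexa Fluor 680 were imaged on a CQ1 microscope at 37°C and 5% CO2 after compound addition.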

[1] = 12 h, 1 µM, compound concentration 1 uM, replicate 1
[2] = 12 h, 1 µM, compound concentration 1 uM, replicate 2
[3] = 12 h, 10 µM, compound concentration 10 uM, replicate 1
[4] = 12 h, 10 µM, compound concentration 10 uM, replicate 2
[5] = 24 h, 1 µM, compound concentration 1 uM, replicate 1
[6] = 24 h, 1 µM, compound concentration 1 uM, replicate 2
[7] = 24 h, 10 µM, compound concentration 10 uM, replicate 1
[8] = 24 h, 10 µM, compound concentration 10 uM, replicate 2
[9] = 48 h, 1 µM, compound concentration 1 uM, replicate 1
[10] = 48 h, 1 µM, compound concentration 1 uM, replicate 2
[11] = 48 h, 10 µM, compound concentration 10 uM, replicate 1
[12] = 48 h, 10 µM, compound concentration 10 uM, replicate 2

Compound: CN(C)C(=O)/C(C#N)=C/c1ccc(-c2nc3cnc4[nH]ccc4c3n2C2CCCCC2)o1
- Population Apoptotic (%) [1]: 48%
- Population Fragmented Nuclei (%) [1]: 9%
- Population Healthy Nuclei (%) [1]: 42%
- Population Hoechst High Intensity Objects (%) [1]: 12%
- Population Membrane Permeable-Phenotype (%) [1]: 2%
- Population Mitochondria Different-Phenotype (%) [1]: 68%
- Population Mitotic Cells (%) [1]: 51%
- Population Normal (%) [1]: 87%
- Population Pyknosed Nuclei (%) [1]: 48%
- Population Tubulin-Different-Phenotype (%) [1]: 44%
- Total Cell Count [1]: 283
- Population Apoptotic (%) [2]: 21%
- Population Fragmented Nuclei (%) [2]: 6%
- Population Healthy Nuclei (%) [2]: 46%
- Population Hoechst High Intensity Objects (%) [2]: 5%
- Population Membrane Permeable-Phenotype (%) [2]: 5%
- Population Mitochondria Different-Phenotype (%) [2]: 36%
- Population Mitotic Cells (%) [2]: 78%
- Population Normal (%) [2]: 94%
- Population Pyknosed Nuclei (%) [2]: 46%
- Population Tubulin-Different-Phenotype (%) [2]: 37%
- Total Cell Count [2]: 175
- Population Apoptotic (%) [3]: 41%
- Population Fragmented Nuclei (%) [3]: 24%
- Population Healthy Nuclei (%) [3]: 39%
- Population Hoechst High Intensity Objects (%) [3]: 37%
- Population Membrane Permeable-Phenotype (%) [3]: 17%
- Population Mitochondria Different-Phenotype (%) [3]: 63%
- Population Mitotic Cells (%) [3]: 58%
- Population Normal (%) [3]: 62%
- Population Pyknosed Nuclei (%) [3]: 36%
- Population Tubulin-Different-Phenotype (%) [3]: 60%
- Total Cell Count [3]: 451
- Population Apoptotic (%) [4]: 32%
- Population Fragmented Nuclei (%) [4]: 17%
- Population Healthy Nuclei (%) [4]: 43%
- Population Hoechst High Intensity Objects (%) [4]: 25%
- Population Membrane Permeable-Phenotype (%) [4]: 15%
- Population Mitochondria Different-Phenotype (%) [4]: 50%
- Population Mitotic Cells (%) [4]: 67%
- Population Normal (%) [4]: 74%
- Population Pyknosed Nuclei (%) [4]: 39%
- Population Tubulin-Different-Phenotype (%) [4]: 79%
- Total Cell Count [4]: 219
- Population Apoptotic (%) [5]: 46%
- Population Fragmented Nuclei (%) [5]: 10%
- Population Healthy Nuclei (%) [5]: 45%
- Population Hoechst High Intensity Objects (%) [5]: 14%
- Population Membrane Permeable-Phenotype (%) [5]: 2%
- Population Mitochondria Different-Phenotype (%) [5]: 60%
- Population Mitotic Cells (%) [5]: 53%
- Population Normal (%) [5]: 85%
- Population Pyknosed Nuclei (%) [5]: 44%
- Population Tubulin-Different-Phenotype (%) [5]: 40%
- Total Cell Count [5]: 316
- Population Apoptotic (%) [6]: 21%
- Population Fragmented Nuclei (%) [6]: 8%
- Population Healthy Nuclei (%) [6]: 68%
- Population Hoechst High Intensity Objects (%) [6]: 2%
- Population Membrane Permeable-Phenotype (%) [6]: 10%
- Population Mitochondria Different-Phenotype (%) [6]: 23%
- Population Mitotic Cells (%) [6]: 78%
- Population Normal (%) [6]: 97%
- Population Pyknosed Nuclei (%) [6]: 22%
- Population Tubulin-Different-Phenotype (%) [6]: 34%
- Total Cell Count [6]: 239
- Population Apoptotic (%) [7]: 44%
- Population Fragmented Nuclei (%) [7]: 25%
- Population Healthy Nuclei (%) [7]: 39%
- Population Hoechst High Intensity Objects (%) [7]: 41%
- Population Membrane Permeable-Phenotype (%) [7]: 9%
- Population Mitochondria Different-Phenotype (%) [7]: 61%
- Population Mitotic Cells (%) [7]: 55%
- Population Normal (%) [7]: 58%
- Population Pyknosed Nuclei (%) [7]: 35%
- Population Tubulin-Different-Phenotype (%) [7]: 57%
- Total Cell Count [7]: 448
- Population Apoptotic (%) [8]: 34%
- Population Fragmented Nuclei (%) [8]: 22%
- Population Healthy Nuclei (%) [8]: 56%
- Population Hoechst High Intensity Objects (%) [8]: 30%
- Population Membrane Permeable-Phenotype (%) [8]: 7%
- Population Mitochondria Different-Phenotype (%) [8]: 49%
- Population Mitotic Cells (%) [8]: 65%
- Population Normal (%) [8]: 69%
- Population Pyknosed Nuclei (%) [8]: 21%
- Population Tubulin-Different-Phenotype (%) [8]: 72%
- Total Cell Count [8]: 280
- Population Apoptotic (%) [9]: 45%
- Population Fragmented Nuclei (%) [9]: 13%
- Population Healthy Nuclei (%) [9]: 49%
- Population Hoechst High Intensity Objects (%) [9]: 13%
- Population Membrane Permeable-Phenotype (%) [9]: 2%
- Population Mitochondria Different-Phenotype (%) [9]: 21%
- Population Mitotic Cells (%) [9]: 54%
- Population Normal (%) [9]: 86%
- Population Pyknosed Nuclei (%) [9]: 37%
- Population Tubulin-Different-Phenotype (%) [9]: 30%
- Total Cell Count [9]: 381
- Population Apoptotic (%) [10]: 15%
- Population Fragmented Nuclei (%) [10]: 9%
- Population Healthy Nuclei (%) [10]: 80%
- Population Hoechst High Intensity Objects (%) [10]: 3%
- Population Membrane Permeable-Phenotype (%) [10]: 8%
- Population Mitochondria Different-Phenotype (%) [10]: 5%
- Population Mitotic Cells (%) [10]: 84%
- Population Normal (%) [10]: 96%
- Population Pyknosed Nuclei (%) [10]: 10%
- Population Tubulin-Different-Phenotype (%) [10]: 21%
- Total Cell Count [10]: 389
- Population Apoptotic (%) [11]: 46%
- Population Fragmented Nuclei (%) [11]: 26%
- Population Healthy Nuclei (%) [11]: 46%
- Population Hoechst High Intensity Objects (%) [11]: 34%
- Population Membrane Permeable-Phenotype (%) [11]: 13%
- Population Mitochondria Different-Phenotype (%) [11]: 29%
- Population Mitotic Cells (%) [11]: 53%
- Population Normal (%) [11]: 65%
- Population Pyknosed Nuclei (%) [11]: 27%
- Population Tubulin-Different-Phenotype (%) [11]: 40%
- Total Cell Count [11]: 490
- Population Apoptotic (%) [12]: 35%
- Population Fragmented Nuclei (%) [12]: 18%
- Population Healthy Nuclei (%) [12]: 67%
- Population Hoechst High Intensity Objects (%) [12]: 21%
- Population Membrane Permeable-Phenotype (%) [12]: 10%
- Population Mitochondria Different-Phenotype (%) [12]: 17%
- Population Mitotic Cells (%) [12]: 64%
- Population Normal (%) [12]: 78%
- Population Pyknosed Nuclei (%) [12]: 13%
- Population Tubulin-Different-Phenotype (%) [12]: 49%
- Total Cell Count [12]: 338

From ChEMBL document CHEMBL4689842, “EUbOPEN Chemogenomics Library wave 1” (2021)
